Laboratory results: publication PMC6503206 (International Journal of Nanomedicine, 2019)
In brackets after ≈: the same amount, converted by molar mass.

Columns and labels:
[1] = cited from earlier work
[2] = Solubility of celecoxib in oils and cosurfactants; format: physicochemical; conditions: thermodynamic from solid
Method in brief: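 Excess solid test compound was stirred magnetically in 2 mL of each neat oil or cosurfactant at room temperature for 24 hrs, then centrifuged at 10,000 rpm for 10 mins. The supernatant was passed through a 0.45 µm membrane, diluted with methanol, and quantified by HPLC on a 5 µm C18 reversed-phase column (4.6×250 mm).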

[3] = cited from earlier work; remark: listed apart in the source

Row | solubility at 24 h ([2]; PEG 400, organic solvent or mixture) | solubility at 24 h ([2]; ethanol, organic solvent or mixture) | solubility at 24 h ([2]; fish oil, oil or lipid) | solubility at 24 h ([2]; glycerine, organic solvent or mixture) | solubility at 24 h ([2]; medium-chain triglycerides (MCT oil), oil or lipid) | solubility at 24 h ([2]; oleic acid, oil or lipid) | solubility at 24 h ([2]; propylene glycol (PG), organic solvent or mixture) | SMILES | log partition coefficient [1] | solubility in water [3]
1 |  |  |  |  |  |  |  | CCN(CC)c1ccc2nc3c4ccccc4c(=O)cc-3oc2c1 [Nile red] | 5.0 | 
2 | 433 ± 31.7 mg/mL (≈ 1140 mM) | 79.2 ± 10.2 mg/mL (≈ 208 mM) | 3.25 ± 0.16 mg/mL (≈ 8.52 mM) | 0.42 ± 0.01 mg/mL (≈ 1.1 mM) | 11.6 ± 3.08 mg/mL (≈ 30.5 mM) | 0.73 ± 0.06 mg/mL (≈ 1.91 mM) | 24.2 ± 0.99 mg/mL (≈ 63.6 mM) | Cc1ccc(-c2cc(C(F)(F)F)nn2-c2ccc(S(N)(=O)=O)cc2)cc1 [celecoxib, Celecoxib] |  | 0.00255 to 0.00457 mg/mL
